Data: article PMC3746001 (ACS chemical biology, 2013)
Read-outs that look alike come from different tables or passages of the source.

Assays:
[1] = molecular target: Human DNA polymerase beta (hpol β) (Homo sapiens, UniProt P06746); assay: Fluorescence-based polymerase assay, hpol β; type: biochemical
[2] = molecular target: T1, human Y-family DNA polymerase kappa (hpol κ) (Homo sapiens, UniProt Q9UBT6); assay: Fluorescence-based polymerase assay, hpol κ; type: biochemical
T1 sequence (Q9UBT6 19-526): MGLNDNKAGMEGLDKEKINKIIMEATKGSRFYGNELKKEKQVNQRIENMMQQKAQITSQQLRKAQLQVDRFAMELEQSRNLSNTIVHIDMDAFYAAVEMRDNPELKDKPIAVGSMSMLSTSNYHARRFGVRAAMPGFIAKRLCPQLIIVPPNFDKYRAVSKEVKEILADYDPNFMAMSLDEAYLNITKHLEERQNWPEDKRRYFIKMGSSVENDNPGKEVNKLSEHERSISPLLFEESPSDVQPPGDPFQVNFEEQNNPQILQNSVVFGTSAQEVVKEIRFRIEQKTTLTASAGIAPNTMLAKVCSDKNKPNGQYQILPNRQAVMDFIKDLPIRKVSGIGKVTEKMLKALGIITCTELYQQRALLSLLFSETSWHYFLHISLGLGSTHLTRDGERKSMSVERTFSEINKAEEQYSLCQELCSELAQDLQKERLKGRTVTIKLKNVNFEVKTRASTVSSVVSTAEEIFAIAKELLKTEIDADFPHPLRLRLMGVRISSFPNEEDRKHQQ

hpol ι = molecular target: T2, hpol ι (Homo sapiens, UniProt Q9UNA4); assay: Fluorescence-based polymerase assay, hpol ι; type: biochemical
T2 sequence (Q9UNA4 26-446): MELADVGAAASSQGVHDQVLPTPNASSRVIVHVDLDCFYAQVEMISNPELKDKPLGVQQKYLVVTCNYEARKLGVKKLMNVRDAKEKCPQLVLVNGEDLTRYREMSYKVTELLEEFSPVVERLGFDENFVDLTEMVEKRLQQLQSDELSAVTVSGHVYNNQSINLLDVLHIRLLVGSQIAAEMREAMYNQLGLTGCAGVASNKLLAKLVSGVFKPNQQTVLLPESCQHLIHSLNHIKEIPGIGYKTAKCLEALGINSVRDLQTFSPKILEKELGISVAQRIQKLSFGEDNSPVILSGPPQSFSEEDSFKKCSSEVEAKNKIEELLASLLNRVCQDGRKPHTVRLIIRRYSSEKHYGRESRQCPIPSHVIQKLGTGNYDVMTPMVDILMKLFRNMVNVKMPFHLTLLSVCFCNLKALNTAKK

hpol η = assay: Steady-state kinetic analysis of hpol η activity in the presence of inhibitor; type: biochemical, human; conditions: for kcat: varying dTTP
Summary of the method: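 Recombinant hpol η (His/GST-tagged in E. coli BL21(DE3), nickel then GST affinity, GST cleaved) in the fluorescence strand-displacement assay (TAMRA-labelled displaced strand), in 50 mM Tris pH 8.0, 40 mM NaCl, 2 mM DTT, 0.01% Tween-20. dTTP was 1–100 µM and inhibitor 0 or 1–50 µM. RFU were converted to product, linear velocities fit to a hyperbola and corrected for enzyme concentration to give kcat and Km,dTTP.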

With O=C1NC(=S)NC(=O)C1=Cc1cn(C(=O)c2ccccc2Br)c2ccc(Cl)cc12 [ITBA-12, 5-((1-(2-bromobenzoyl)-5-chloro-1H-indol-3-yl)methylene)-2-thioxodihydropyrimidine-4,6(1H,5H)-dione] the IC50 [1] was 41 ± 24 µM, the “Fold difference in IC50 between hpol η and hpol β” value ([1]; hpol β versus hpol η) was ~ 1.4 fold and the IC50 [2] was 59 ± 11 µM. For the same molecule, the “IC50 for hpol κ relative to hpol η” value ([2]; hpol κ versus hpol η) was “twice as high”, the IC50 (hpol ι) was roughly 80 µM and the Km (hpol η; read-out: Km,dTTP, varying dTTP, [ITBA-12] 1 μM) was 6.7 ± 0.9 µM. For the same molecule, the Km (hpol η; read-out: Km,dTTP, varying dTTP, [ITBA-12] 10 μM) was 7.6 ± 1 µM, the Km (hpol η; read-out: Km,dTTP, varying dTTP, [ITBA-12] 20 μM) was 8.5 ± 1.4 µM and the Km (hpol η; read-out: Km,dTTP, varying dTTP, [ITBA-12] 40 μM) was 15 ± 2 µM. The Km (hpol η; read-out: Km,dTTP, varying dTTP, [ITBA-12] 50 μM) was 26.7 ± 5.6 µM, the kcat (hpol η; [ITBA-12] 1 μM) was 3.9 ± 0.1 min⁻¹ and the kcat (hpol η; [ITBA-12] 10 μM) was 4.3 ± 0.1 min⁻¹. For the same molecule, the kcat (hpol η; [ITBA-12] 20 μM) was 4.0 ± 0.2 min⁻¹, the kcat (hpol η; [ITBA-12] 40 μM) was 4.2 ± 0.2 min⁻¹ and the kcat (hpol η; [ITBA-12] 50 μM) was 3.5 ± 0.3 min⁻¹.
